Source: ChEMBL document CHEMBL4513216, “Probing the Open Global Health Chemical Diversity Library for Multistage-Active Starting Points for Next-Generation Antimalarials” (ACS Infect Dis, 2020)

Test: Toxicity liver stage against HepG2, at 10uM
Assay type: cell-based
Parameters: test concentration 10 uM, cell line HepG2-A16-CD81EGFP
Details: human, HepG2-A16-CD81EGFP cells; read-out: INHIBITION
Outline: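 Uninfected HepG2-A16-CD81EGFP cells, 3 × 10^3 per well, 1536-well, plated on prespotted compound at 10 μM final, parasite-free screening media added to match infected plates; puromycin 10 μM positive, DMSO 0.5% negative; run in parallel with 48 h PbLuc assay at 37 °C, 5% CO2; viability by CellTiter-Glo luminescence, normalized to controls.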

Row | SMILES | cytotoxicity at 10 µM
1 | CCCS(=O)(=O)N1CCN(c2ccnc(N3CCCC3)n2)CC1 | -11.3%
2 | Cc1c(C)n(Cc2ccccn2)c2nc3c(c(N)c12)CCCCCC3 | 9.15%
3 | COc1ccnc(CN2CCC(O)(c3ccc(C)cn3)CC2)c1OC | -138%
4 | CCS(=O)(=O)N1CCC2(CCN(Cc3nccs3)CC2)CC1 | 7.13%
5 | Cc1noc(CN2CCN(C(=O)N(C)C)CC2)n1 | -1.22%
6 | CN(C)Cc1nc(C(C)(C)NC(=O)c2ccnn2C)no1 | 0.966%
7 | CCCN(CCO)S(=O)(=O)c1ccc2[nH]c(=O)[nH]c2c1 | -0.24%
8 | CN(CCn1nc2ccccn2c1=O)CC(=O)N(C)C1CCCCC1 | -138%
9 | Cc1csc(N2CCCN(CCC(=O)NC(N)=O)CC2)n1 | -24.2%
10 | O=C(NCc1ccccn1)Nc1cc(C(F)(F)F)c[nH]c1=O | -2.87%
11 | O=C(NCCCO)NCCc1cc(F)ccc1F | 2.37%
12 | CN1C[C@H]2CN(C(=O)c3ccc4c(c3)OCO4)CCN2C1=O | -0.434%
13 | Cc1cnn(CCCNC(=O)CCC2CCCCN2C)c1 (stereo unspecified) | -7.32%
14 | CC(C)C(NC(=O)C1CCCC1)c1cc(O)nc(-c2cccnc2)n1 (stereo unspecified) | 9.82%
15 | CNC(=O)c1cn[nH]c1C1(C)CCCN(CC2(O)CCCCC2)C1 (stereo unspecified) | -26%
16 | COCCO[C@H]1CCN(Cc2ccoc2)[C@H]1Cc1cccnc1 | -3.85%
17 | COCCN1CCN(Cc2c(C)noc2C)Cc2cccnc21 | -70.1%
18 | COCc1ccc(C(=O)N2CC[C@H](O)[C@@H](n3ccnc3)CC2)cc1 | -12.1%
19 | Cc1ccccc1CNC(=O)N1CCC(n2cncn2)CC1 | 2.54%
20 | CCNC(=O)Nc1ccc(N2CCC(OC)CC2)c(C(F)(F)F)c1 | 20.4%
21 | CN(CC(=O)Nc1cc(-n2nnnc2C2CC2)ccc1F)C1CCC1 | 8.83%
22 | CC(C)(O)CN1CCN(C(=O)c2ccc(Cl)c3cccnc23)CC1 | -9.19%
23 | Cc1c(Cl)cccc1S(=O)(=O)N1CCC2(CC1)OCCS2 | 4.19%

Row | SMILES | cytotoxicity at 10 µM
24 | CC(=O)N1CCN(Cc2ccc(F)c(C(F)(F)F)c2)CC(O)C1 (stereo unspecified) | -6.87%
25 | CN(CC(=O)N1CCC(Cc2cccc(C(N)=O)c2)C1)C1CCCC1 (stereo unspecified) | -7.92%
26 | O=C(C1CCCO1)N1CCC2(CC1)COCCN2CC1CC1 (stereo unspecified) | 2.79%
27 | Cc1ccccc1C1(C(=O)N2CCCC(n3cncn3)C2)CC1 (stereo unspecified) | -4.37%
28 | CC1CN(c2ncccc2C(=O)Nc2cccc3c2CCCC3)CCN1 (stereo unspecified) | 4.65%
29 | CNS(=O)(=O)c1ccc(CN2CCN(Cc3ncccc3C)CC2)cc1 | 8.41%
30 | COc1ccc(CN2CCCC(Cn3nc(C)nc3C)C2)cc1F (stereo unspecified) | -0.409%
31 | CCc1nnc(CN(C)Cc2cccc(C(=O)Nc3cnn(C)c3)c2)o1 | -5.54%
32 | COCCN1CCC2(CCN(CC3CC3)CC2)C1=O | 7.55%
33 | Cc1ccc(C(=O)N2C[C@@H]3OCCN(CCN4CCCC4)[C@@H]3C2)cn1 | 2.39%
34 | CN1CCO[C@H]2CN(C(=O)c3ccoc3)C[C@H]21 | -80.6%
35 | CCc1noc(C)c1C(=O)NCc1c(C)nn(CCOC)c1C | -9.35%
36 | CC1=Nc2c(c(=O)[nH]n2C2CCCCC2)C(c2cccnc2)S1 (stereo unspecified) | 6.72%
37 | Cc1cc(C(=O)NCC2CCCO2)c(C)n1-c1cccnc1 (stereo unspecified) | 4.95%
38 | Cc1cc(NCc2nnc3n2CCCCC3)n2nc(C)c(C)c2n1 | 5.66%
39 | CCn1cc(CN2CCN(C(=O)c3cc(Br)cs3)CC2)c(C)n1 | 4.95%
40 | CC(O)CN1CCN(C(=O)c2ccc(Cn3cccc3)cc2)CC1 (stereo unspecified) | -5.75%
41 | NCc1cc(-c2ccccc2)n2nccc2n1 | -14.7%
42 | CC1(C)CNC(=O)c2nc(CCN3CCCCC3CO)[nH]c2C1 (stereo unspecified) | -3.24%
43 | CCc1nc2ccccc2n1C(CC)C(=O)N(C)CCc1noc(C)n1 (stereo unspecified) | 3.02%
44 | CN(C)CCOCC1CN(Cc2ccncc2)Cc2nnn(C)c21 (stereo unspecified) | 3.66%
45 | Cn1cc(CN2CCc3nc4sccc4c(=O)n3CC2)cn1 | -2.19%
46 | N#Cc1ccc(N2CCC3(CCC(=O)N3Cc3ccncc3)CC2)nc1 | -109%

Row | SMILES | cytotoxicity at 10 µM
47 | Cc1ccc(CN2C[C@@H](OCc3ccccn3)[C@H]3COC[C@H]32)o1 | -114%
48 | CC(C)C[C@H](N)C(=O)N1CC2(CCNCC2)c2cc(Cl)ccc21 | -8.34%
49 | O=C(NCCn1ccnc1)c1csc(Br)c1 | 13%
50 | O=C(c1ccncc1)N1CCCC2(CCN(c3cccnc3)C2=O)C1 (stereo unspecified) | -131%
51 | Cc1nc(CC2CCN(C(=O)C(c3ccccc3C)N(C)C)CC2)no1 (stereo unspecified) | 4.66%
52 | O=C(NCC1CC[C@@]2(CNCCOC2)O1)c1cccnc1 (stereo partly specified) | 2.32%
53 | Cc1cnc(CCNC(=O)NCCOc2ncccc2Cl)s1 | 9.18%
54 | CN(C)C(=O)CN1CCC2(CCN(S(C)(=O)=O)CC2)C1=O | 2.2%
55 | Cc1cnc(C)c(N2CCC(Cc3ccccc3Cl)(C(=O)O)CC2)n1 | 3.4%
56 | CC1C(=O)Nc2cccnc2N1S(=O)(=O)c1ccc(C#N)c(Cl)c1 (stereo unspecified) | -6.75%
57 | CS(=O)(=O)Cc1nc(CN2CCOc3ccccc3C2)cs1 | 5.81%
58 | Cc1nc(C2CCCN(C(=O)c3ccc(Cl)cn3)C2)no1 (stereo unspecified) | -10.4%
59 | CCCc1noc(CCC(=O)N2CCCC(n3ccnc3C)C2)n1 (stereo unspecified) | -4.39%
60 | CN(CC(=O)N(C)C1CC1)C1CCN(c2ccc(Cl)cc2)CC1 | 0.153%
61 | CC(C)c1n[nH]c(C(=O)NC(C)c2ccncc2)c1Br (stereo unspecified) | -5.85%
62 | O=S(=O)(C1CC1)N1CCO[C@H]2[C@H](OCC3CCCC3)CC[C@@H]21 | -5.58%
63 | COc1cc(NC(=O)c2ccc(F)cc2Cl)c(C(=O)N(C)C)cc1OC | -11.1%
64 | CS(=O)(=O)CCN1CCC(Nc2c(Cl)cccc2C#N)CC1 | 2.22%
65 | CS(=O)(=O)CC1CCCN(C(=O)Cn2cccc(C(F)(F)F)c2=O)C1 (stereo unspecified) | 4.1%
66 | Cc1cc(C(=O)N2CCC(c3nccn3CCCN(C)C)CC2)no1 | -12.4%
67 | O=C(C1CCOC1)N1CCN(Cc2cccnc2)c2ncccc2C1 (stereo unspecified) | 3.07%
68 | c1ccc(NCc2ccc(Cn3ccnc3)cc2)nc1 | 70.9%
69 | COCCN(CC(C)C)c1cc(C)ncn1 | 1.38%

Row | SMILES | cytotoxicity at 10 µM
70 | c1cnc(NCc2n[nH]c3c2CCN(Cc2cccnc2)C3)nc1 | -7.15%
71 | CC(=O)N[C@@H]1CN(C(=O)c2cnc3ccccc3c2)C[C@H]1O | -12.1%
72 | CCOc1ncccc1NC(=O)N1CCCC1c1cc(C)no1 (stereo unspecified) | 0.87%
73 | Cc1cccc(CN2CCc3onc(Cn4cccc4)c3C2)n1 | 7.81%
74 | COCCCn1nnc(C2(NC(=O)c3ccccc3)CCCC2)n1 | 9.24%
75 | CS(=O)(=O)N1C[C@@H]2COC[C@]2(CN2CCOCC2)C1 | 0.472%
76 | CCN(CC)S(=O)(=O)N1CCCC1C(=O)N1CCSCC1 (stereo unspecified) | -4.71%
77 | Cc1cc(Cl)c(C)c(S(=O)(=O)N2CCN(Cc3ccccn3)CC2)c1Cl | -7.06%
78 | CCOCC(O)CN1CCN(C(=O)Cc2ccccc2C)CC1 (stereo unspecified) | -3.43%
79 | O=C(Cc1ccsc1)NC1CCc2c(ccc(=O)n2CC2CC2)C1 (stereo unspecified) | 8.88%
80 | CCCS(=O)(=O)Nc1ccc2c(c1)OCC(C)(C)C(=O)N2C | -10.8%
81 | C=c1ncsc1=C1NN=C(C2CCCN2C(=O)CCn2cccn2)O1 (stereo unspecified) | 2.29%
82 | Cc1ccc(-n2nnc(C(=O)NC(C)C)c2C2CC2)cc1 | -3.37%
83 | COC(=O)CCC(=O)N1CCc2nc(C(=O)N3CCOCC3)sc2CC1 | 15.3%
84 | O=C(NCC1CCOC1)c1csc(-c2ccco2)n1 (stereo unspecified) | -6.49%
85 | CC(NC(=O)NCCCn1ccnc1)c1ccc2c(c1)CCC(=O)N2 (stereo unspecified) | -4.74%
86 | CCn1c(C)nnc1SCCNC(=O)Cn1cnc2ccccc2c1=O | 8.28%
87 | COc1cccc(Nc2nc(C3CCCNC3)c3sc(C)c(C)n23)c1 (stereo unspecified) | -4.93%
88 | Nc1nccnc1C1CN(C(=O)c2ccnnc2)CCO1 (stereo unspecified) | 9.48%
89 | CCC(C)NC(=O)c1ccc(NC(=O)CCCn2cncn2)c(C)c1 (stereo unspecified) | -10.7%
90 | Cc1cnc2c(c1NCc1ccc3c(c1)OCO3)c(=O)n(C)c(=O)n2C | 16.7%
91 | COc1c(C(=O)N2CCNC(=O)C2)cnc2c1c(C)nn2C | 6.26%
92 | Cn1nc(CN2CCCCC2)c2c1CN(C(=O)c1cccc(Cl)c1)C2 | -1.35%

Row | SMILES | cytotoxicity at 10 µM
93 | Cc1ccc(OCCC(=O)NC2CC(=O)N(C)C2)cc1C (stereo unspecified) | -9.25%
94 | Cc1nnc(NC(=O)NC2CCOc3ccccc32)s1 (stereo unspecified) | -13.4%
95 | CC(C)CC(=O)N1CC[C@@H]2[C@H](CC1)N(Cc1cccnc1)CCS2(=O)=O | 0.238%
96 | O=C(O)CN1CCC(c2ccccc2)C1 (stereo unspecified) | 1.67%
97 | CN(C)C(=O)COC1COC2(CCN(c3ncccn3)CC2)C1 (stereo unspecified) | -72.8%
98 | CN(C)c1cc(C(=O)Nc2ccccc2C(=O)NC(C)(C)C)ccn1 | 2.46%
99 | Cc1cccc(CC(=O)NS(=O)(=O)c2ccc(F)c(F)c2)c1 | -5.23%
100 | CC(C)Oc1cccc(C(=O)C2CCCN(S(=O)(=O)C(C)C)C2)c1 (stereo unspecified) | 5.47%
101 | CC(=O)Nc1ccc(-c2ccccc2NC(=O)CN)cc1 | 2.83%
102 | CC(C)Cn1cc(NC(=O)NC(C)(C)c2nccs2)cn1 | 7.44%
103 | Cc1nc(CN2CCCC(NCCOc3cccc(C#N)c3)C2)no1 (stereo unspecified) | -8.36%
104 | O=C(O)CCn1ccc2cc(Br)ccc21 | 10.7%
105 | COCC(O)CNC(=O)c1coc(COc2cccc(F)c2)n1 (stereo unspecified) | -139%
106 | COCCN1CCN(CC(=O)N(C)Cc2cccc(F)c2)CC1C (stereo unspecified) | -151%
107 | COC(=O)c1ccc(N(C)C2CCC2)nn1 | 19.8%
108 | CNS(=O)(=O)CCN1CC(c2ccccc2)(c2ccccc2)CCC1=O | -7.91%
109 | Cc1cc(CN2CCC(C3CCN(CCc4ccccc4)CC3)C2)[nH]n1 (stereo unspecified) | 9.2%
110 | N#Cc1ccc(OCCN2CCc3cncnc3C2)cc1 | -9.96%
111 | Cn1ccnc1C(=O)N[C@@H]1CN(Cc2cccs2)[C@@H]2CCCO[C@@H]21 | 3.16%
